Laboratory results as given in ChEMBL document CHEMBL4477180, “Synthesis and Structure-Activity Relationships of N-Dihydrocoptisine-8-ylidene Aromatic Amines and N-Dihydrocoptisine-8-ylidene Aliphatic Amides as Antiulcerative Colitis Agents Targeting XBP1” (J Nat Prod, 2016).
Values belong to the molecule of their own block, whether it stands above or below them. Activity calls are given as the source filed them. The rule behind the calls is not given here.

Key:
[1] = Cytotoxicity against rat IEC-6 cells assessed as survival at 10 uM by MTT assay; assay type: cell-based; settings: read-out: Survival
[2] = molecular target: T1, X-box-binding protein 1 (Rattus norvegicus) (UniProt Q9R1S4); test: Activation of XBP1 in rat IEC-6 cells assessed as transcriptional activity at 10 uM measured after 48 hrs by dual luciferase reporter gene assay relative to con 2; assay type: cell-based
T1 sequence (whole entry): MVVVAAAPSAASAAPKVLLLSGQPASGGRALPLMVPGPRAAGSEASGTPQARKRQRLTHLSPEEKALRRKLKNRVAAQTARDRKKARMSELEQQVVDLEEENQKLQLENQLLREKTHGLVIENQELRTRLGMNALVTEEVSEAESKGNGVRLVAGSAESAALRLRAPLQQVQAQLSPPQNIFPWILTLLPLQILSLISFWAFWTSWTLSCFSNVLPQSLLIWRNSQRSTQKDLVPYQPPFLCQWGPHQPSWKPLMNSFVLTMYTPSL
Procedure, shortened: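 XBP1 transcriptional activity read by dual luciferase reporter in growth-phase IEC-6 cells (5 × 10⁴ cells/well). Cells had 4 h plasmid transfection at 37 °C, 5% CO₂, then were coincubated 48 h with compound at 10 μM. Con 1 served as background contrast and con 2 as the pGL3-basic vector control.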

X-box-binding protein 1 = molecular target: T2, X-box-binding protein 1 (Rattus norvegicus, UniProt Q9R1S4); test: Activation of XBP1 in rat IEC-6 cells assessed as transcriptional activity measured after 48 hrs by dual luciferase reporter gene assay; assay type: cell-based
T2 sequence (Q9R1S4 whole entry): T1 sequence (whole entry)
Procedure, shortened: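 Dose–effect version of the IEC-6 XBP1 dual luciferase reporter assay. Cells (5 × 10⁴/well) had 4 h plasmid transfection at 37 °C, 5% CO₂, then 48 h coincubation with compound; EC₅₀ was taken from the dose–effect relationship.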

Mus musculus [3] = test: Antiulcerative activity in DSS-induced C57BL/6J mouse model of acute ulcerative colitis assessed as body weight loss at 200 mg/kg, po measured over 7 days (reference value: 18%); assay type: functional
Mus musculus [4] = test: Antiulcerative activity in DSS-induced C57BL/6J mouse model of acute ulcerative colitis assessed as colon contracture at 200 mg/kg, po measured over 7 days (reference value: 37 %); assay type: functional
Procedure, shortened: (§1)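 Acute DSS colitis in C57bl/6j mice (n = 8/group), oral dosing (200 mg/kg test, SASP 300 mg/kg), 7-day trial with normal and DSS model groups. Colon length was measured at the end of the trial, and contracture was given as percentage shortening versus normal controls.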

Mus musculus [5] = test: Antiulcerative activity in DSS-induced C57BL/6J mouse model of acute ulcerative colitis assessed as inhibition of disease activity index at 200 mg/kg, po measured over 7 days relative to control; assay type: functional; settings: 168 h
Procedure, shortened: (§2)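 Disease activity index (DAI) was scored in DSS-induced acute UC C57bl/6j mice (n = 8/group) given oral compound at 200 mg/kg or SASP at 300 mg/kg over 7 days. Inhibition ratio (IR %) is reported relative to the DSS model group.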

Mus musculus [6] = test: Antiulcerative activity in DSS-induced C57BL/6J mouse model of acute ulcerative colitis assessed as colon macroscopic damage index at 200 mg/kg, po measured over 7 days (reference value: 4.63 +/- 0.52); assay type: functional
Mus musculus [7] = test: Antiulcerative activity in DSS-induced C57BL/6J mouse model of acute ulcerative colitis assessed as regular arrangement of IEC cells at 200 mg/kg, po measured over 7 days by microscopic analysis; assay type: functional, organism-based
Procedure, shortened: (§3)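 At the end of the 7-day DSS acute UC trial in C57bl/6j mice (oral 200 mg/kg; SASP 300 mg/kg; normal and model groups), colon tissue was examined microscopically after HE staining at ×200 for histopathological change.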

Mus musculus [8] = test: Antiulcerative activity in DSS-induced C57BL/6J mouse model of acute ulcerative colitis assessed as body weight loss at 300 mg/kg, po measured over 7 days (reference value: 18%); assay type: functional
Mus musculus [9] = test: Antiulcerative activity in DSS-induced C57BL/6J mouse model of acute ulcerative colitis assessed as colon contracture at 300 mg/kg, po measured over 7 days (reference value: 37 %); assay type: functional; procedure, shortened: as §1
Mus musculus [10] = test: Antiulcerative activity in DSS-induced C57BL/6J mouse model of acute ulcerative colitis assessed as inhibition of disease activity index at 300 mg/kg, po measured over 7 days relative to control; assay type: functional; settings: 168 h; procedure, shortened: as §2
Mus musculus [11] = test: Antiulcerative activity in DSS-induced C57BL/6J mouse model of acute ulcerative colitis assessed as colon macroscopic damage index at 300 mg/kg, po measured over 7 days (reference value: 4.63 +/- 0.52); assay type: functional
Mus musculus [12] = test: Antiulcerative activity in DSS-induced C57BL/6J mouse model of acute ulcerative colitis assessed as partial disappearance of inflammatory edema at 300 mg/kg, po measured over 7 days by microscopic analysis
Mus musculus [13] = test: Antiulcerative activity in DSS-induced C57BL/6J mouse model of acute ulcerative colitis assessed as improvement in colon lesion at 200 mg/kg, po measured over 7 days by microscopic analysis; assay type: functional, organism-based; procedure, shortened: as §3

Compound: N=c1c2c3c(ccc2cc2n1CCc1cc4c(cc1-2)OCO4)OCO3
viability at 10 µM [1]: 79 to 103%
Ratio [2]: 0.78 to 107
EC50 (X-box-binding protein 1): Not Active

Compound: c1ccc(/N=c2/c3c4c(ccc3cc3n2CCc2cc5c(cc2-3)OCO5)OCO4)cc1
viability at 10 µM [1]: 79 to 103%
fold change (FC) [2]: > 1.07
EC50 (X-box-binding protein 1; read-out: EC50): 113 nM

Compound: CCCCCCC(=O)/N=c1\c2c3c(ccc2cc2n1CCc1cc4c(cc1-2)OCO4)OCO3
viability at 10 µM [1]: 79 to 103%
Ratio [2]: 0.78 to 107
EC50 (X-box-binding protein 1): Not Active

Compound: CCCCCCCC(=O)/N=c1\c2c3c(ccc2cc2n1CCc1cc4c(cc1-2)OCO4)OCO3
viability at 10 µM [1]: 79 to 103%
Ratio [2]: 0.78 to 107
EC50 (X-box-binding protein 1): Not Active

Compound: Cc1ccc(/N=c2/c3c4c(ccc3cc3n2CCc2cc5c(cc2-3)OCO5)OCO4)cc1
viability at 10 µM [1]: 79 to 103%
fold change (FC) [2]: > 1.07
EC50 (X-box-binding protein 1; read-out: EC50): 13.2 nM
Activity (Mus musculus [3]): 11%
Activity (Mus musculus [4]): 9%
inhibition in vivo at 200 mg/kg (Mus musculus [5]): 27%
Activity (Mus musculus [6]): 2.63
Activity (Mus musculus [7]): Active

fold change (FC) [2]: > 1.07
EC50 (X-box-binding protein 1; read-out: EC50): 79.8 nM
Compound: O=c1c2c3c(ccc2cc2n1CCc1cc4c(cc1-2)OCO4)OCO3

Compound: COc1ccc(/N=c2/c3c4c(ccc3cc3n2CCc2cc5c(cc2-3)OCO5)OCO4)cc1
viability at 10 µM [1]: 79 to 103%
Ratio [2]: 0.78 to 107
EC50 (X-box-binding protein 1; read-out: EC50): 184 nM

Compound: Fc1ccc(/N=c2/c3c4c(ccc3cc3n2CCc2cc5c(cc2-3)OCO5)OCO4)cc1
viability at 10 µM [1]: 79 to 103%
fold change (FC) [2]: > 1.07
EC50 (X-box-binding protein 1; read-out: EC50): 346 nM

Compound: O=C(O)C1=C/C(=N\Nc2ccc(S(=O)(=O)Nc3ccccn3)cc2)C=CC1=O
Activity (Mus musculus [8]): 9%
Activity (Mus musculus [9]): 24%
inhibition in vivo at 300 mg/kg (Mus musculus [10]): 18%
Activity (Mus musculus [11]): 3.17
Activity (Mus musculus [12]): Active

Compound: CCC(=O)/N=c1\c2c3c(ccc2cc2n1CCc1cc4c(cc1-2)OCO4)OCO3
viability at 10 µM [1]: 79 to 103%
fold change (FC) [2]: > 1.07
EC50 (X-box-binding protein 1; read-out: EC50): 289 nM

Compound: Brc1ccc(/N=c2/c3c4c(ccc3cc3n2CCc2cc5c(cc2-3)OCO5)OCO4)cc1
viability at 10 µM [1]: 79 to 103%
fold change (FC) [2]: > 1.07
EC50 (X-box-binding protein 1; read-out: EC50): 48.9 nM

Compound: CCCC(=O)/N=c1\c2c3c(ccc2cc2n1CCc1cc4c(cc1-2)OCO4)OCO3
viability at 10 µM [1]: 79 to 103%
fold change (FC) [2]: > 1.07
EC50 (X-box-binding protein 1; read-out: EC50): 119 nM

Compound: [Cl-].c1c2c(cc3c1OCO3)-c1cc3ccc4c(c3c[n+]1CC2)OCO4 [COPTISINE CHLORIDE]
viability at 10 µM [1]: 79 to 103%
Ratio [2]: 0.78 to 107
EC50 (X-box-binding protein 1): Not Active

Compound: CCCCC(=O)/N=c1\c2c3c(ccc2cc2n1CCc1cc4c(cc1-2)OCO4)OCO3
viability at 10 µM [1]: 79 to 103%
fold change (FC) [2]: > 1.07
EC50 (X-box-binding protein 1; read-out: EC50): 32.5 nM
Activity (Mus musculus [3]): 10%
Activity (Mus musculus [4]): 15%
inhibition in vivo at 200 mg/kg (Mus musculus [5]): 33%
Activity (Mus musculus [6]): 2.63
Activity (Mus musculus [13]): Active

Compound: Clc1ccc(/N=c2/c3c4c(ccc3cc3n2CCc2cc5c(cc2-3)OCO5)OCO4)cc1
viability at 10 µM [1]: 79 to 103%
fold change (FC) [2]: > 1.07
EC50 (X-box-binding protein 1; read-out: EC50): 174 nM

Compound: CCCCCC(=O)/N=c1\c2c3c(ccc2cc2n1CCc1cc4c(cc1-2)OCO4)OCO3
viability at 10 µM [1]: 79 to 103%
fold change (FC) [2]: > 1.07
EC50 (X-box-binding protein 1; read-out: EC50): 70.8 nM

Compound: CC(=O)/N=c1\c2c3c(ccc2cc2n1CCc1cc4c(cc1-2)OCO4)OCO3
viability at 10 µM [1]: 79 to 103%
fold change (FC) [2]: > 1.07
EC50 (X-box-binding protein 1; read-out: EC50): 283 nM
